Laboratory results: ChEMBL document CHEMBL1817584, “Synthesis of novel fluconazoliums and their evaluation for antibacterial and antifungal activities” (2011)

What was measured:
Type in all cases: functional
Escherichia coli [1] = assay: Antibacterial activity against Escherichia coli ATCC 8099 after 24 hrs by twofold serial dilution method; settings: ATCC 8099, 24 h
How it was run: (§1)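 Each bacterial suspension was adjusted with sterile saline to 1 × 10⁵ CFU. Compounds were first dissolved in DMSO as stock solutions, then diluted in Mueller–Hinton broth in twofold steps (8, 4, 2, 1, 0.5, 0.25). Dilutions were inoculated and incubated at 37 °C for 24 h, and MIC was read. DMSO plus inoculum without drug served as a solvent control.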

Candida albicans = assay: Antifungal activity against Candida albicans ATCC 76615 after 24 hrs by twofold serial dilution method; settings: ATCC 76615, 24 h
How it was run: (§2)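 A fungal spore suspension was made in sterile distilled water from a 1-day-old culture grown on Sabouraud agar, then tested against serial dilutions of compounds (DMSO stocks) to determine MIC.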

Escherichia coli [2] = assay: Ratio of Chloromycin MIC to compound MIC for Escherichia coli ATCC 8099
Bacillus subtilis [3] = assay: Antibacterial activity against Bacillus subtilis ATCC 21216 after 24 hrs by twofold serial dilution method; settings: ATCC 21216, 24 h; how it was run: as §1
Pseudomonas aeruginosa [4] = assay: Ratio of Chloromycin MIC to compound MIC for Pseudomonas aeruginosa ATCC 27853
Aspergillus fumigatus = assay: Antifungal activity against Aspergillus fumigatus ATCC 96918 after 24 hrs by twofold serial dilution method; settings: ATCC 96918, 24 h; how it was run: as §2
Staphylococcus aureus [5] = assay: Antibacterial activity against Staphylococcus aureus ATCC 6538 after 24 hrs by twofold serial dilution method; settings: ATCC 6538, 24 h; how it was run: as §1
Pseudomonas aeruginosa [6] = assay: Antibacterial activity against Pseudomonas aeruginosa ATCC 27853 after 24 hrs by twofold serial dilution method; settings: ATCC 27853, 24 h; how it was run: as §1
Bacillus subtilis [7] = assay: Ratio of Chloromycin MIC to compound MIC for Bacillus subtilis ATCC 21216
Bacillus [8] = assay: Antibacterial activity against Bacillus proteus ATCC 13315 after 24 hrs by twofold serial dilution method; settings: ATCC 13315, 24 h; how it was run: as §1
Staphylococcus aureus [9] = assay: Antibacterial activity against methicillin-resistant Staphylococcus aureus N315 after 24 hrs by twofold serial dilution method; settings: N315, 24 h
How it was run: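 Compounds were dissolved in DMSO as stock, then diluted twofold in Mueller–Hinton broth. Chloromycin and norfloxacin were run as reference drugs. The inoculum was adjusted in sterile saline to 1 × 10⁵ CFU, and a DMSO-plus-inoculum well served as solvent control. Plates were incubated at 37 °C for 24 h and read as MIC.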

Bacillus [10] = assay: Ratio of Chloromycin MIC to compound MIC for Bacillus proteus ATCC 13315
Staphylococcus aureus [11] = assay: Ratio of Chloromycin MIC to compound MIC for Staphylococcus aureus ATCC 6538
Staphylococcus aureus [12] = assay: Ratio of Norfloxacin MIC to compound MIC for Staphylococcus aureus ATCC 6538

| SMILES | MIC (Escherichia coli [1]) | MIC (Candida albicans) | Ratio (Escherichia coli [2]) | MIC (Bacillus subtilis [3]) | Ratio (Pseudomonas aeruginosa [4]) | MIC (Aspergillus fumigatus) | MIC (Staphylococcus aureus [5]) | MIC (Pseudomonas aeruginosa [6]) | Ratio (Bacillus subtilis [7]) | MIC (Bacillus [8]) | MIC (Staphylococcus aureus [9]) | Ratio (Bacillus [10]) | Ratio (Staphylococcus aureus [11]) | Ratio (Staphylococcus aureus [12]) |
| --- | --- | --- | --- | --- | --- | --- | --- | --- | --- | --- | --- | --- | --- | --- |
| OC(Cn1c[n+](CCOc2ccc3ccccc3c2)cn1)(Cn1c[n+](CCOc2ccc3ccccc3c2)cn1)c1ccc(F)cc1F.[Br-].[Br-] | 2 µg/mL | 8 µg/mL | 4 | 64 µg/mL | 4 | 128 µg/mL | 4 µg/mL | 8 µg/mL | 4 | 4 µg/mL | 32 µg/mL | 4 | 4 |  |
| CCCCCCCC[n+]1cnn(CC(O)(Cn2c[n+](CCCCCCCC)cn2)c2ccc(F)cc2F)c1.[Br-].[Br-] | 1 µg/mL | 2 µg/mL |  | 32 µg/mL |  | 128 µg/mL | 1 µg/mL | 8 µg/mL |  | 64 µg/mL | 8 µg/mL |  | 64 | 8 |
